Active and inactive are the calls of the source. The rule behind the calls is not given here.
Assays:
[1] = tested on: T47D; test: Growth inhibition of human T47D cells at 10 uM relative to control; format: functional; conditions: read-out: GI
Outline: (§1)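 Single-dose screen across the 60-cell-line human tumor panel at 10 μM. Growth inhibition is reported as a percentage, taken as 100 minus the % growth relative to untreated control.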

[2] = tested on: UO-31; test: Growth inhibition of human UO31 cells at 10 uM relative to control; format: functional; conditions: read-out: GI; outline: as §1
[3] = tested on: SNB-75; test: Growth inhibition of human SNB75 cells at 10 uM relative to control; format: functional; conditions: read-out: GI; outline: as §1
[4] = tested on: A549; test: Growth inhibition of human A549 cells at 10 uM relative to control; format: functional; conditions: read-out: GI
Outline: (§2)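 Each cell line in a 60-line human tumour panel exposed to one 10 μM concentration. Growth inhibition percentage computed as 100 minus the percentage activity relative to control.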

[5] = tested on: SNB-19; test: Growth inhibition of human SNB19 cells at 10 uM relative to control; format: functional; conditions: read-out: GI; outline: as §1
[6] = tested on: K562; test: Growth inhibition of human K562 cells at 10 uM relative to control; format: functional; conditions: read-out: GI; outline: as §2
[7] = tested on: RXF 393; test: Growth inhibition of human RXF393 cells at 10 uM relative to control; format: functional; conditions: read-out: GI; outline: as §2
[8] = Growth inhibition of human 786-O cells at 10 uM relative to control; format: functional; conditions: 786-0, read-out: GI; outline: as §2
[9] = tested on: OVCAR-8; test: Growth inhibition of human OVCAR8 cells at 10 uM relative to control; format: functional; conditions: read-out: GI; outline: as §2
[10] = tested on: Malme-3M; test: Growth inhibition of human MALME-3M cells at 10 uM relative to control; format: functional; conditions: read-out: GI; outline: as §2
[11] = tested on: SK-MEL-5; test: Growth inhibition of human SK-MEL-5 cells at 10 uM relative to control; format: functional; conditions: read-out: GI; outline: as §2
[12] = tested on: SN12C; test: Growth inhibition of human SN12C cells at 10 uM relative to control; format: functional; conditions: read-out: GI; outline: as §1
[13] = tested on: NCI-H322M; test: Growth inhibition of human NCI-H322M cells at 10 uM relative to control; format: functional; conditions: read-out: GI; outline: as §2
[14] = tested on: Mus musculus; test: Anticonvulsant activity in mouse assessed as protection against strychnine-induced seizure at 1 mmol/kg, ip administered 30 min prior to strychnine-challenge measured after 60 mins relative to control; format: functional
[15] = tested on: Mus musculus; test: Anticonvulsant activity in mouse assessed as protection against pentylenetetrazol-induced seizure at 1 mmol/kg, ip administered 30 min prior to pentylenetetrazol-challenge measured after 60 mins relative to control; format: functional
[16] = tested on: RPMI-8226; test: Growth inhibition of human RPMI8226 cells at 10 uM relative to control; format: functional; conditions: read-out: GI; outline: as §2
[17] = tested on: UACC-257; test: Growth inhibition of human UACC257 cells at 10 uM relative to control; format: functional; conditions: read-out: GI; outline: as §1
[18] = tested on: M14; test: Growth inhibition of human M14 cells at 10 uM relative to control; format: functional; conditions: read-out: GI; outline: as §2
[19] = tested on: HT-29; test: Growth inhibition of human HT-29 cells at 10 uM relative to control; format: functional; conditions: read-out: GI; outline: as §2
[20] = tested on: KM12; test: Growth inhibition of human KM12 cells at 10 uM relative to control; format: functional; conditions: read-out: GI; outline: as §2
[21] = tested on: NCI-H23; test: Growth inhibition of human NCI-H23 cells at 10 uM relative to control; format: functional; conditions: read-out: GI; outline: as §2
[22] = tested on: OVCAR-4; test: Growth inhibition of human OVCAR4 cells at 10 uM relative to control; format: functional; conditions: read-out: GI; outline: as §2
[23] = tested on: MCF7; test: Growth inhibition of human MCF7 cells at 10 uM relative to control; format: functional; conditions: read-out: GI; outline: as §2
[24] = tested on: COLO 205; test: Growth inhibition of human COLO205 cells at 10 uM relative to control; format: functional, cell-based; outline: as §2
[25] = tested on: HCC 2998; test: Growth inhibition of human HCC2998 cells at 10 uM relative to control; format: functional; conditions: read-out: GI; outline: as §2
[26] = tested on: OVCAR-5; test: Growth inhibition of human OVCAR5 cells at 10 uM relative to control; format: functional; conditions: read-out: GI; outline: as §2
[27] = tested on: SF-268; test: Growth inhibition of human SF268 cells at 10 uM relative to control; format: functional; conditions: read-out: GI; outline: as §2
[28] = tested on: SF-539; test: Growth inhibition of human SF539 cells at 10 uM relative to control; format: functional; conditions: read-out: GI; outline: as §2
[29] = tested on: SW-620; test: Growth inhibition of human SW620 cells at 10 uM relative to control; format: functional; conditions: read-out: GI; outline: as §1
[30] = tested on: MOLT-4; test: Growth inhibition of human MOLT4 cells at 10 uM relative to control; format: functional; conditions: read-out: GI; outline: as §2
[31] = tested on: SK-OV-3; test: Growth inhibition of human SKOV3 cells at 10 uM relative to control; format: functional; conditions: read-out: GI; outline: as §2
[32] = tested on: DU-145; test: Growth inhibition of human DU145 cells at 10 uM relative to control; format: functional; conditions: read-out: GI; outline: as §2
[33] = tested on: MDA-MB-231; test: Growth inhibition of human MDA-MB-231 cells at 10 uM relative to control; format: functional; conditions: read-out: GI; outline: as §2
[34] = tested on: UACC-62; test: Growth inhibition of human UACC62 cells at 10 uM relative to control; format: functional; conditions: read-out: GI; outline: as §1
[35] = tested on: NCI-H226; test: Growth inhibition of human NCI-H226 cells at 10 uM relative to control; format: functional; conditions: read-out: GI; outline: as §2
[36] = tested on: HOP-62; test: Growth inhibition of human HOP62 cells at 10 uM relative to control; format: functional; conditions: read-out: GI; outline: as §2
[37] = Growth inhibition of human Hs 578T cells at 10 uM relative to control; format: functional; conditions: read-out: GI; outline: as §2
[38] = tested on: MDA-MB-435; test: Growth inhibition of human MDA-MB-435 cells at 10 uM relative to control; format: functional; conditions: read-out: GI; outline: as §2
[39] = tested on: SK-MEL-28; test: Growth inhibition of human SK-MEL-28 cells at 10 uM relative to control; format: functional; conditions: read-out: GI; outline: as §2
[40] = tested on: EKVX; test: Growth inhibition of human EKVX cells at 10 uM relative to control; format: functional; conditions: read-out: GI; outline: as §2
[41] = tested on: CAKI-1; test: Growth inhibition of human CAKI-1 cells at 10 uM relative to control; format: functional; conditions: read-out: GI; outline: as §2
[42] = tested on: CCRF-CEM; test: Growth inhibition of human CCRF-CEM cells at 10 uM relative to control; format: functional; conditions: read-out: GI; outline: as §2
[43] = tested on: ACHN; test: Growth inhibition of human ACHN cells at 10 uM relative to control; format: functional; conditions: read-out: GI; outline: as §2
[44] = tested on: HCT-15; test: Growth inhibition of human HCT15 cells at 10 uM relative to control; format: functional; conditions: read-out: GI; outline: as §2
[45] = tested on: HCT-116; test: Growth inhibition of human HCT116 cells at 10 uM relative to control; format: functional; conditions: read-out: GI; outline: as §2
[46] = tested on: A498; test: Growth inhibition of human A498 cells at 10 uM relative to control; format: functional; conditions: read-out: GI; outline: as §2
[47] = tested on: IGROV-1; test: Growth inhibition of human IGROV1 cells at 10 uM relative to control; format: functional; conditions: read-out: GI; outline: as §2
[48] = tested on: SR; test: Growth inhibition of human SR cells at 10 uM relative to control; format: functional; conditions: read-out: GI; outline: as §1
[49] = tested on: OVCAR-3; test: Growth inhibition of human OVCAR3 cells at 10 uM relative to control; format: functional; conditions: read-out: GI; outline: as §2
[50] = tested on: SF-295; test: Growth inhibition of human SF295 cells at 10 uM relative to control; format: functional; conditions: read-out: GI; outline: as §2
[51] = tested on: HL-60(TB); test: Growth inhibition of human HL-60(TB) cells at 10 uM relative to control; format: functional; conditions: read-out: GI
Outline: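 Single-dose screen at 10 μM across the 60-cell-line tumour panel. Percent growth inhibition = 100 minus percent growth activity relative to untreated control.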

[52] = tested on: NCI-H460; test: Growth inhibition of human NCI-H460 cells at 10 uM relative to control; format: functional; conditions: read-out: GI; outline: as §2
[53] = tested on: PC-3; test: Growth inhibition of human PC3 cells at 10 uM relative to control; format: functional; conditions: read-out: GI; outline: as §2
[54] = tested on: LOX IMVI; test: Growth inhibition of human LOXIMVI cells at 10 uM relative to control; format: functional; conditions: read-out: GI; outline: as §2
[55] = tested on: NCI/ADR-RES; test: Growth inhibition of human NCI/ADR-RES cells at 10 uM relative to control; format: functional; conditions: read-out: GI; outline: as §2
[56] = tested on: Mus musculus; test: Anticonvulsant activity in mouse assessed as protection against maximal electroshock-induced seizure at 1 mmol/kg, ip administered 30 min prior to maximal electroshock-challenge measured after 60 mins relative to control; format: functional
[57] = tested on: U-251; test: Growth inhibition of human U251 cells at 10 uM relative to control; format: functional; conditions: read-out: GI; outline: as §1

Question: What does the source list for `Cc1ccccc1-n1c(C)nc2cc(NC(=O)c3ccc(Cl)cc3)ccc2c1=O`?
Answer: inhibition of growth at 10 µM [1]: 71%; inhibition of growth at 10 µM [2]: 22.2%; inhibition of growth at 10 µM [3]: 21.2%; inhibition of growth at 10 µM [4]: 27.8%; inhibition of growth at 10 µM [5]: 24.2%; inhibition of growth at 10 µM [6]: 44.2%; inhibition of growth at 10 µM [7]: 23.2%; inhibition of growth at 10 µM [8]: 32.4%; inhibition of growth at 10 µM [9]: 16%; inhibition of growth at 10 µM [10]: 56.5%; inhibition of growth at 10 µM [11]: 99.1%; inhibition of growth at 10 µM [12]: 32.4%; inhibition of growth at 10 µM [13]: 6%; Activity [14]: 0%; Activity [15]: 0%; inhibition of growth at 10 µM [16]: 55.4%; inhibition of growth at 10 µM [17]: 40.3%; inhibition of growth at 10 µM [18]: 32.3%; inhibition of growth at 10 µM [19]: 38.1%; inhibition of growth at 10 µM [20]: 24.4%; inhibition of growth at 10 µM [21]: 35.7%; inhibition of growth at 10 µM [22]: 69.9%; inhibition of growth at 10 µM [23]: 42.2%; growth inhibition (GI) [24]: inactive; inhibition of growth at 10 µM [25]: 19.1%; inhibition of growth at 10 µM [26]: 24.1%; inhibition of growth at 10 µM [27]: 32.3%; inhibition of growth at 10 µM [28]: 31.8%; inhibition of growth at 10 µM [29]: 14%; inhibition of growth at 10 µM [30]: 29.3%; inhibition of growth at 10 µM [31]: 16.8%; inhibition of growth at 10 µM [32]: 12.4%; inhibition of growth at 10 µM [33]: 42.7%; inhibition of growth at 10 µM [34]: 57.8%; inhibition of growth at 10 µM [35]: 12%; inhibition of growth at 10 µM [36]: 3%; inhibition of growth at 10 µM [37]: 17.9%; inhibition of growth at 10 µM [38]: 56.4%; inhibition of growth at 10 µM [39]: 20.4%; inhibition of growth at 10 µM [40]: 48.5%; inhibition of growth at 10 µM [41]: 41.2%; inhibition of growth at 10 µM [42]: 47.3%; inhibition of growth at 10 µM [43]: 52%; inhibition of growth at 10 µM [44]: 36.3%; inhibition of growth at 10 µM [45]: 25.2%; inhibition of growth at 10 µM [46]: 39.4%; inhibition of growth at 10 µM [47]: 21.4%; inhibition of growth at 10 µM [48]: 26.3%; inhibition of growth at 10 µM [49]: 41.1%; inhibition of growth at 10 µM [50]: 40.3%; inhibition of growth at 10 µM [51]: 35.5%; inhibition of growth at 10 µM [52]: 27.5%; inhibition of growth at 10 µM [53]: 39.8%; inhibition of growth at 10 µM [54]: 31.6%; inhibition of growth at 10 µM [55]: 17.6%; Activity [56]: 50%; inhibition of growth at 10 µM [57]: 32.4%

Reference: ChEMBL document CHEMBL1955778, “Design and synthesis of novel 7-aminoquinazoline derivatives: antitumor and anticonvulsant activities” (Bioorg Med Chem Lett, 2012)
